Most compounds without a hit are left out; they make up all but 3.5% or so of the library.
RGS4 block: human RGS4 inhibition | P49798 | HEK293 M3R/RGS4 inducible, Fluo-4 calcium flux; stronger effect = higher value; triggered by carbachol at its EC20 | B-score at 10 µM | 310,000 compounds, 0.45% hits | AID 463165;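 active = B-score, a plate-corrected calcium signal, over three deviations above library mean, with baseline fluorescence within five deviations of library mean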;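 note: RGS4 expression induced by doxycycline in cells with stable M3 receptor; B-score is computed from the integrated fluorescence ratio over baseline after carbachol; higher B-score means a larger calcium signal and so more RGS4 inhibition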
Target sequence (P49798 whole entry, looked up): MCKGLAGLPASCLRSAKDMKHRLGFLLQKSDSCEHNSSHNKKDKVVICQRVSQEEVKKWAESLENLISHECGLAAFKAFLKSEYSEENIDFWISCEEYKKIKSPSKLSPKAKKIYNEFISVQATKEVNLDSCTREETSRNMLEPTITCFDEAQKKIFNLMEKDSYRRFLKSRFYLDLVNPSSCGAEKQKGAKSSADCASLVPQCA
RGS4 pot: potentiators or activators of RGS4; HEK293 M3R/inducible RGS4, carbachol calcium flux Fluo4; stronger effect = lower value; B-score at 10 µM; 310,000 compounds, 0.92% hits;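 active = B-score of the integrated calcium signal more than 4 SD below the library mean, with starting fluorescence not abnormally high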;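 note: negative B-score means reduced calcium response which marks RGS4 activation or potentiation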
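Assay system: HEK293 FlpIn-TREx cells, stable M3R, doxycycline-inducible RGS4 / Probe or stimulus: carbachol, ECmax concentration / Times: overnight RGS4 induction, 30 min dye load 37 °C, 20 min compound RT / Signal: kinetic calcium fluorescence imaging with Fluo4-AM dye, 2 µM / Measure: Agonist-evoked peak-minus-minimum fluorescence over baseline, integrated ratio, B score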
MrgX1 allo act: allosterically activates human MrgX1 receptor signaling; MrgX1-HEK293, Fluo-4 calcium flux, FDSS; stronger effect = higher value; B-score at 10 µM; 310,000 compounds, 0.63% hits;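 active = plate-corrected calcium response at least 3 library SD above typical, normal starting fluorescence, not activating the receptor alone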;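 note: compound read alongside a low EC10 to EC30 dose of BAM8-22 agonist; peak minus trough fluorescence over baseline measured at the second addition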
Target sequence (Q96LB2 whole entry, looked up): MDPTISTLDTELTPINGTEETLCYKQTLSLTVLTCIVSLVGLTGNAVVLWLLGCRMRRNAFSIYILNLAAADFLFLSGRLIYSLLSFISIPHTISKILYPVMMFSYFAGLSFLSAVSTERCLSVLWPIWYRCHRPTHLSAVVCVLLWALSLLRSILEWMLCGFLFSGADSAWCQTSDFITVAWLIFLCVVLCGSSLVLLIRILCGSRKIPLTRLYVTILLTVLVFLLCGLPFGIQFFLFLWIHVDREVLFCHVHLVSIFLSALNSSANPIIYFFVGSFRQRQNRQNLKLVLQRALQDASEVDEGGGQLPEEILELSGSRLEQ
MrgX1 ag: human MrgX1 receptor agonism, primary screen | 310,000 compounds, 0.44% hits | MrgX1-HEK293 cells, Fluo-4 calcium fluorescence, agonist mode; stronger effect = higher value | B-score at 10 µM | Q96LB2 | AID 588627;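 active = calcium response B-score plate-corrected fluorescence ratio at least 3 library SD, with starting fluorescence B-score inside 5 SD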
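Material: MrgX1-expressing HEK293 cells / Dosing: compound as first of three additions / Incubation: overnight seeding, then 1 h dark dye loading / Signal: Fluo-4 NW calcium fluorescence / Evaluation: B-scored fluorescence response ratio / Benchmarks: positive and negative control wells on each plate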
MrgX1 antagonist: blocks BAM8-22 activation of human MrgX1 receptor; AID 588676; MRGX1-HEK293 calcium flux, Fluo-4, BAM8-22 antagonism; stronger effect = lower value; Q96LB2; 310,000 compounds, 1.3% hits; B-score at 10 µM;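 active = calcium-response B-score plate-corrected more than 3 library SD below zero, starting fluorescence within 5 deviations, no agonist response on first addition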;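 note: peak minus trough fluorescence over baseline after final BAM8-22 challenge near maximal dose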
RGS4 inh valid: validation of RGS4 inhibitors; shares compounds with RGS4 block; HEK293 M3R/RGS4, carbachol calcium Fluo-4 fluorescence; carbachol added at its EC20; 0 = buffer wells, 100 = carbachol control; calcium response, % at 10 µM; 1,700 compounds, 65% hits;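 active = duplicate-averaged calcium response above the buffer-only control mean plus 5 SD of those controls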;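 note: integrated fluorescence ratio F max minus min over baseline F0; higher response in RGS4-induced cells means RGS4 inhibition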
M3R Ca ctr: checks RGS4 inhibitor effects in non-induced HEK293 M3R cells; shares compounds with RGS4 block; carbachol calcium Fluo-4; submaximal (EC20) carbachol stimulus; buffer wells 0%, carbachol control wells 100%; activity (percent), % at 10 µM; 1,900 compounds, 20% hits; call rule not given here;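 note: RGS4 induction absent so cells express M3R without RGS4; higher means more calcium signal and flags a non-specific hit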
RGS4 inh ctr2: second RGS4 inhibitor counter-screen in uninduced cells lacking carbachol. 1,900 compounds, 22% hits. HEK293 M3R/RGS4 non-induced, Fluo-4 calcium, no carbachol; normalised: buffer wells 0%, carbachol wells 100%. shares compounds with RGS4 block. AID 493001. calcium response (agonist-mode artifact), % at 10 µM;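 active = duplicate-averaged calcium rise in uninduced cells above buffer wells' mean plus 5 SD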
Each line names hits and unclear results; the compound was inactive in the other large screens (follow-up assays come after a bar, where shown).

Cc1cc(Cl)ccc1OCC(=O)NNC(=O)c1ccco1	none | M3R Ca ctr inactive | RGS4 inh ctr2 inactive
CCOC(=O)Nc1ccc2c(CN3CCC(C(=O)OC)CC3)cc(=O)oc2c1	RGS4 block 4.93 | RGS4 inh valid 24.5% | M3R Ca ctr inactive | RGS4 inh ctr2 inactive
O=C(CCN1CCOCC1)c1ccc(Cl)cc1	RGS4 block 12 | RGS4 inh valid 17% | M3R Ca ctr 56% | RGS4 inh ctr2 25%
CC(C(=O)O)n1c2ccccc2c2cnn(C)c(=O)c21 (stereo not drawn)	none
CC1=NN(c2ccc(C)c(C)c2)C(=O)C1C(c1cccc(O)c1)C1C(=O)N(c2ccc(C)c(C)c2)N=C1C (stereo not drawn)	RGS4 block 15 | RGS4 inh valid 14% | M3R Ca ctr inactive | RGS4 inh ctr2 inactive
Cc1ccc2nc(-c3ccc(N)cc3)sc2c1	RGS4 block 5.6 | RGS4 inh valid 16% | M3R Ca ctr inactive | RGS4 inh ctr2 inactive
CCN(CC)c1nc(N)c2c(N)nc3c(c2c1C#N)CC(c1ccccc1)O3 (stereo not drawn)	RGS4 block 5.3 | RGS4 inh valid 18% | M3R Ca ctr inactive | RGS4 inh ctr2 inactive
CC(=O)Nc1cc(-c2ccc(F)cc2)[nH]n1	none
N#Cc1c(NC(=O)CSc2nc3ccccc3s2)sc2c1CCCC2	none
O=C1Nc2ccccc2/C1=N\N=C\C1=C(N2CCOCC2)C(=C\c2ccccc2)/CC1	none | M3R Ca ctr inactive | RGS4 inh ctr2 inactive
CCOc1cc(/C=C2\C(=O)ON=C2c2ccccc2)ccc1OC	RGS4 block 25 | RGS4 inh valid 32% | M3R Ca ctr inactive | RGS4 inh ctr2 50%
COc1ccc(C(=O)/C=C/c2cc(C(=O)O)cc3c2OCOC3)c(O)c1	RGS4 block 24 | RGS4 inh valid 64% | M3R Ca ctr 70% | RGS4 inh ctr2 inactive
CN(C)c1ccc(/C=N/NC(=O)CNC(=O)/C=C/c2ccco2)cc1	none
O=[N+]([O-])c1cc(Cl)c2cccnc2c1O	none | M3R Ca ctr inactive | RGS4 inh ctr2 134.5%
COc1ccc(OC)c(C2C=C(C34CC5CC(CC(C5)C3)C4)NC(=S)N2)c1 (stereo not drawn)	RGS4 block 8.8 | RGS4 inh valid 14% | M3R Ca ctr inactive | RGS4 inh ctr2 inactive
CN(C)c1oc(-c2ccccc2Cl)nc1P(=O)(c1ccccc1)c1ccccc1	none
O=C(COC(=O)/C=C/c1cccs1)Nc1nc(-c2cccc(Br)c2)cs1	none | RGS4 inh valid inactive | M3R Ca ctr inactive | RGS4 inh ctr2 12.0%
O=C(CCSc1ccccn1)c1ccccc1	RGS4 block 5.73 | RGS4 inh valid 5.0% | M3R Ca ctr 35.5% | RGS4 inh ctr2 18.5%
CCCOc1ccc(C(=O)CCN2CCCCC2)cc1	none | RGS4 inh valid inactive | M3R Ca ctr inactive | RGS4 inh ctr2 12%
N#Cc1c(-c2ccccc2)c(-c2ccccc2)nn(CC(=O)NNC(=O)Nc2ccc(Cl)cc2)c1=O	none | M3R Ca ctr inactive | RGS4 inh ctr2 inactive
O=C(COC(=O)c1cnccn1)Nc1ncc(Cl)cc1Cl	none
COC(=O)Cn1c(=NC(=O)c2sc3ccccc3c2Cl)sc2cc(S(N)(=O)=O)ccc21	none
CN1CCN(S(=O)(=O)c2cccc(C(=O)Nc3nc(-c4ccccc4)cs3)c2)CC1	none
CC(=O)Nc1ccc(NC(=O)C(=O)c2cn(CC(=O)N3CCCC3)c3ccccc23)cc1	none
CC(=O)[C@H]1CC[C@H]2[C@@H]3CCC4=CC(=O)CC[C@]4(C)[C@H]3[C@H](O)C[C@]12C	none
COc1ccc(-c2c(-c3ccc(OCC(=O)NN)cc3O)n[nH]c2C(F)(F)F)cc1	RGS4 block 12 | RGS4 inh valid 28% | M3R Ca ctr 29% | RGS4 inh ctr2 inactive
Cc1cc(Cl)n2c(nc3ccccc32)c1C#N	RGS4 block 11 (no result: MrgX1 allo act, MrgX1 ag, MrgX1 antagonist) | RGS4 inh valid 31% | M3R Ca ctr inactive | RGS4 inh ctr2 10%
Cc1cc(C(=O)N/N=C/c2cccc3ccccc23)c(C)o1	none
CC1(C)OC(=O)C(=CNCCc2ccc(O)cc2)C(=O)O1	RGS4 block 5.66 | RGS4 inh valid inactive | M3R Ca ctr inactive | RGS4 inh ctr2 inactive
c1ccc2c(c1)nc(N1CCCCC1)c1ccccc12	RGS4 block 7.6 | RGS4 inh valid 53.5% | M3R Ca ctr 84.0% | RGS4 inh ctr2 inactive
Cc1ccc(NC(=O)NC(=O)CSc2nnc(-c3ccc(Cl)cc3Cl)n2N)c(C)c1	RGS4 block 5.2 | RGS4 inh valid inactive | M3R Ca ctr inactive | RGS4 inh ctr2 inactive
O=C(COc1ccc(Br)cc1)Nc1ccc([N+](=O)[O-])cn1	none
COc1cc2c(cc1OC)CN(C(=O)COc1ccccc1[N+](=O)[O-])CC2	none
O=C(Cc1ccccc1)NCC(=O)N1CCN(c2ccccc2)CC1	none
CCCOc1ccc(-c2c(C(=O)N/N=C/c3ccc(C)cc3)nnn2-c2nonc2N)cc1	none | M3R Ca ctr 39% | RGS4 inh ctr2 inactive
Nc1c(C(=O)O)cnc2c(-c3ccc(Cl)cc3)cnn12	RGS4 block 7.7 | RGS4 inh valid 24% | M3R Ca ctr 31% | RGS4 inh ctr2 inactive
CC(CSc1nc2ccccc2s1)Cn1c(N2CCCC2)nc2c1c(=O)[nH]c(=O)n2C (stereo not drawn)	none
CSCCC(=O)N1CCCC(N2CCN(c3cccc(C(F)(F)F)c3)CC2)C1 (stereo not drawn)	none
O=C(/C=C/c1cccc([N+](=O)[O-])c1)c1ccc([N+](=O)[O-])o1	RGS4 block 13 | RGS4 inh valid 30% | M3R Ca ctr inactive | RGS4 inh ctr2 inactive
CCN(C(=O)c1cccc(Br)c1)C1CCS(=O)(=O)C1 (stereo not drawn)	none
CCOc1cccc(-c2c(C(=O)N/N=C/c3ccoc3)nnn2-c2nonc2N)c1	none | RGS4 inh valid inactive | M3R Ca ctr inactive | RGS4 inh ctr2 inactive
COc1ccc(CN2CC[C@H]3C=CC[C@@H](C(=O)NCCc4ccccc4)[C@H]3C2=O)cc1OC	none
COc1ccc(N2CCN(C(=O)c3cccc(NC(=O)c4ccco4)c3)CC2)cc1	none
Cc1cccc(NC(=S)N2N=CCC2c2ccccc2)c1 (stereo not drawn)	none
Cc1ccc(S(=O)(=O)N2CCCOC2CNC(=O)C(=O)NC2CCCC2)cc1 (stereo not drawn)	none | RGS4 inh valid inactive | M3R Ca ctr inactive | RGS4 inh ctr2 inactive
Cc1c(C)n(CCCN(C)C)c2ncnc(NCc3ccccc3)c12	none
CCOc1ccc(N2C(=O)/C(=C/c3cc(OC)c(OC)c(OC)c3)N(CC(=O)OC)C2=S)cc1	none
c1ccc(-c2ccc(-c3ccncn3)cc2)cc1	none

Screens: PubChem BioAssay, Johns Hopkins Ion Channel Center
